From ChEMBL document CHEMBL5042491, “Identification of Small Molecule Inhibitors of RNase L by Fragment-Based Drug Discovery” (J Med Chem, 2022)
Activity calls are given as the source filed them. No cut-off for these calls is given here.

Legend:
Sus scrofa [1] = species: Sus scrofa; experiment: Inhibition of recombinant full length P-RNAase L (1 to 743 residues) expressed in Escherichia coli BL21 (DE3) using 5'-FAM-UAA-UCA-AAU-UCU-UAU-UUG-CCC-CAU-UUU-UUU-GGU-UUA-BHQ-1-3' as substrate incubated for 60 min by FRET assay
Outline: (§1)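 FRET cleavage assay. Recombinant RNase L (10 nM human or 2.5 nM porcine, final) was preincubated 10 min on ice with graded compound in 25 mM Tris pH 7.4, 100 mM KCl, 10 mM MgCl2, 2.5 mM DTT and 0.5 nM 2-5A. FAM/BHQ1 RNA probe was added and the mix held 1 h at room temperature. Read at ex 480/em 535 nm; triplicates; IC50 from dose-response.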

[2] = target: T1, 2-5A-dependent ribonuclease (Homo sapiens) (UniProt Q05823); experiment: Inhibition of recombinant full length H-RNAase L (1 to 741 residues) expressed in Escherichia coli BL21 (DE3) using 5'-FAM-UAA-UCA-AAU-UCU-UAU-UUG-CCC-CAU-UUU-UUU-GGU-UUA-BHQ-1-3' as substrate incubated for 60 min by FRET assay; outline: as §1
T1 sequence (whole entry): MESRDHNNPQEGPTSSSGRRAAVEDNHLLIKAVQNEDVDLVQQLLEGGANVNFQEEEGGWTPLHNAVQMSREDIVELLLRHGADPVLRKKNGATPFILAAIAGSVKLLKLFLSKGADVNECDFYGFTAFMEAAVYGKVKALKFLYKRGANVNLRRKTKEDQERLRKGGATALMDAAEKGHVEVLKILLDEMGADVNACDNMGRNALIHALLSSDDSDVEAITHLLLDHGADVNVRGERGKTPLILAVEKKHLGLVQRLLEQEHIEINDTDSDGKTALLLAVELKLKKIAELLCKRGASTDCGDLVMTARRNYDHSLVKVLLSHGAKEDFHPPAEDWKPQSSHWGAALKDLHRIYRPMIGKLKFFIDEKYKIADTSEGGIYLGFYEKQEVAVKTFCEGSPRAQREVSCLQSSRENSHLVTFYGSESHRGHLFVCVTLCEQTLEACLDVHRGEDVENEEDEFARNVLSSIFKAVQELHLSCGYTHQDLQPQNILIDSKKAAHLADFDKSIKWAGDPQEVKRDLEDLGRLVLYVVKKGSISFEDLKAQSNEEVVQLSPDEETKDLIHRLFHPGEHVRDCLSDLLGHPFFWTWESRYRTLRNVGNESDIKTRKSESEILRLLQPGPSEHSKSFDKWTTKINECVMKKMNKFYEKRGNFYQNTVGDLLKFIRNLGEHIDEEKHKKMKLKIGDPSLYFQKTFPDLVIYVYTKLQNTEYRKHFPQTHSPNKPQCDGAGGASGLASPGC

[3] = target: T2, 2-5A-dependent ribonuclease (Homo sapiens, UniProt Q05823); experiment: Inhibition of recombinant full length H-RNAase L (1 to 741 residues) expressed in Escherichia coli BL21 (DE3) assessed as inhibition rate in presence of 2-5A and ATP/MgCl2 by STD-NMR spectroscopy
T2 sequence (Q05823 whole entry): T1 sequence (whole entry)

Sus scrofa [4] = species: Sus scrofa; experiment: (§2) Inhibition of recombinant full length P-RNAase L (1 to 743 residues)expressed in Escherichia coli BL21 (DE3) assessed as inhibition rate in presence of 2-5A AND ATP/MgCl2 by STD-NMR spectroscopy; conditions: time 60.0 min
[5] = Inhibition of wild type P-RNAase L expressed in Escherichia coli BL21 (DE3) assessed as inhibition rate; parameters: species or system Sus scrofa
[6] = target: T1, 2-5A-dependent ribonuclease (Homo sapiens); experiment: Inhibition of RNAase L in human A549 cells assessed as rRNA cleavage pretreated at 30 uM for 4 hrs followed by treated with 20 uM 2-5A by […] analysis; format: cell-based
Outline: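 A549 cells were grown 16 h in RPMI with 10% FBS, then given inhibitor at 3, 10, 30 or 100 μM in fresh medium for 4 h. Trimeric 2-5A (20 μM) was then transfected with lipofectamine 2000 with inhibitor still present, for 2 h more. rRNA cleavage was read from total RNA on Bioanalyzer chips. NP40 lysates were western-blotted for RNase L and beta-actin.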

[7] = Inhibition of P-RNAase L K164E mutant expressed in Escherichia coli BL21 (DE3) assessed as inhibition rate; parameters: species or system Sus scrofa
[8] = target: T2, 2-5A-dependent ribonuclease; experiment: Inhibition of full length H-RNAase L expressed in Escherichia coli BL21 (DE3) assessed as inhibition rate incubated for 15 min in presence of 5 nM 2-5A for 15 mins by Coomassie staining based SDS-PAGE analysis
[9] = target: T2, 2-5A-dependent ribonuclease; experiment: Inhibition of full length H-RNAase L expressed in Escherichia coli BL21 (DE3) assessed as inhibition rate incubated for 15 min in presence of 1 nM 2-5A for 15 mins by Coomassie staining based SDS-PAGE analysis
Sus scrofa [10] = species: Sus scrofa; experiment: Suppression of 2-5A-induced full length P-RNase L oligomerization in presence of upto 2 uM 2-5A at 40 uM by SDS-PAGE analysis
Outline: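 Full-length porcine RNase L (0.8 μM) with 5 mM MgCl2 was held 15 min on ice with or without inhibitor, then 15 min on ice with 2-5A. It was cross-linked with dimethyl suberimidate in triethanolamine (pH 8.5) for 1 h at room temperature. Samples were boiled in SDS loading buffer, run on 4-12% SDS-PAGE and stained with Coomassie.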

[11] = target: T2, 2-5A-dependent ribonuclease; experiment: Inhibition of full length H-RNAase L expressed in Escherichia coli BL21 (DE3) assessed as inhibition rate incubated for 15 min in presence of 20 nM 2-5A for 15 mins by Coomassie staining based SDS-PAGE analysis
[12] = Inhibition of full length P-RNAase L expressed in Escherichia coli BL21 (DE3) assessed as inhibition rate incubated for 15 min in presence of 1 nM 2-5A for 15 mins by Coomassie staining based SDS-PAGE analysis; parameters: species or system Sus scrofa
[13] = Inhibition of full length P-RNAase L expressed in Escherichia coli BL21 (DE3) assessed as inhibition rate incubated for 15 min in presence of 5 nM 2-5A for 15 mins by Coomassie staining based SDS-PAGE analysis; parameters: species or system Sus scrofa
[14] = Inhibition of full length P-RNAase L expressed in Escherichia coli BL21 (DE3) assessed as inhibition rate incubated for 15 min in presence of 20 nM 2-5A for 15 mins by Coomassie staining based SDS-PAGE analysis; parameters: species or system Sus scrofa
[15] = Inhibition of P-RNAase L R353E mutant expressed in Escherichia coli BL21 (DE3) assessed as inhibition rate; parameters: species or system Sus scrofa
[16] = as §2; parameters: species or system Sus scrofa

For Oc1ccc(Sc2ccc(O)cc2)cc1, the inhibition (Sus scrofa [1]) was “Active” and the inhibition [2] was “Active”.
In the case of CCCCOC(=O)c1ccc(O)cc1 [BUTYLPARABEN], the IC50 [3] is reported as 2400 µM, the inhibition (Sus scrofa [4]) is reported as “inactive” and the inhibition [2] is reported as “Active”.
In the case of Cc1cc(C(=O)O)cc(Cl)n1, the inhibition (Sus scrofa [1]) is reported as “Active” and the inhibition [2] is reported as “Active”.
With C[S+]([O-])c1sc(Cl)c2c1C(=O)CCC2 (stereo not drawn) the inhibition (Sus scrofa [1]) was “Active” and the inhibition [2] was “Active”.
In the case of O=c1c(O[C@@H]2O[C@H](CO)[C@H](O)[C@H](O)[C@H]2O)c(-c2ccc(O)c(O)c2)oc2cc(O)cc(O)c12 [HYPEROSIDE], the IC50 [5] is reported as 0.9 µM, the Activity [6] is reported as “inactive” and the IC50 [7] is reported as 1.02 µM. It also gave an IC50 [8] of 1.32 µM, an IC50 [3] of 1.63 µM and an IC50 [9] of 1.36 µM. The inhibition (Sus scrofa [10]) was “inactive”, the IC50 [11] was 1.42 µM and the IC50 [12] was 1.47 µM. The IC50 [13] was 1.42 µM, the IC50 [14] was 1.42 µM and the IC50 [15] was 0.65 µM.
With O=c1cc(-c2ccc(O)cc2)oc2c([C@@H]3O[C@H](CO)[C@@H](O)[C@H](O)[C@H]3O)c(O)cc(O)c12 [VITEXIN] the Activity [6] was “inactive”, the IC50 [3] was 190 µM and the IC50 [16] was 109 µM.
For O=C(O)c1ccc(Cl)nc1Cl, the inhibition (Sus scrofa [1]) was “Active” and the inhibition [2] was “Active”.
O=c1c(O)c(-c2cc(O)c(O)c(O)c2)oc2cc(O)cc(O)c12 [MYRICETIN] gave an IC50 [3] of 264 µM and an IC50 [16] of 173 µM.
